The text below walks through data of ChEMBL document CHEMBL1124641, “Synthesis and antiinflammatory and analgesic activity of 5-aroyl-6-(methylthio)-1,2-dihydro-3H-pyrrolo[1,2-a]pyrrole-1-ca rboxyl ic acids and 1-methyl-4-(methylthio)-5-aroylpyrrole-2-acetic acids” (J Med Chem, 1989).

The subject of one data set is Mus musculus. The data set can be described thus: Analgesic activity was assessed from the ability to inhibit phenylquinone-induced writhing in mouse […]. The class given is functional. In outline: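 Mouse phenylquinone-induced writhing screen. Potency is expressed relative to aspirin (aspirin = 1), with 95% confidence limits where given.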
Data set [1] deals with Rattus norvegicus. The data set can be described thus: Antiinflammatory activity assessed by inhibition of carrageenan-induced edema in rats […]. The data set is classed as functional.
A short description of data set [2]: Therapeutic ratio of MED GI erosion to that of ED30 of rat paw. The class given is ADME. In a few lines:
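Ratio derived as the gastrointestinal erosion minimum effective dose divided by the ED30 from the carrageenan rat paw assay. The erosion dose (mg/kg per day) comes from a 7-day chronic dosing assay in rats.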

For data set [3], the species on record is Rattus norvegicus. The data set can be described thus: Chronic gastrointestinal erosive activity in rats. The following applies: read-out: MED. The class given is functional. In a few lines: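 Chronic 7-day gastrointestinal erosion assay in rats with daily dosing. The read-out is the minimum effective dose for erosion (mg/kg per day), with 15 rats where stated.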

With `CSc1cc2n(c1C(=O)c1ccc(Br)cc1)CCC2C(=O)O` (stereo unspecified), in the data set with Mus musculus, the ED50 is below 9 mg/kg. For the same molecule, the ED30 in the data set on Rattus norvegicus [1] amounted to 26 mg/kg.

Molecule `CSc1cc2n(c1C(=O)c1ccc(F)cc1)CCC2C(=O)O` (stereo unspecified) showed an ED50 in the data set on Mus musculus of 60 mg/kg. The ED30 in the data set with Rattus norvegicus [1] was below 10 mg/kg.

On to `CCOc1ccc(C(=O)c2c(SC)cc(CC(=O)O)n2C)cc1`, for which the ED50 with Mus musculus came to 6 mg/kg. For the same molecule, the ED30 with Rattus norvegicus [1] is 3.6 mg/kg.

`CSc1cc2n(c1C(=O)c1ccc(OC(C)C)cc1)CCC2C(=O)O` (stereo unspecified) displayed an ED50 in the data set with Mus musculus of 1 mg/kg. In the data set on Rattus norvegicus [1], this molecule registered an ED30 below 1 mg/kg.

In the case of `COc1ccc(C(=O)c2c(SC)cc3n2CCC3C(=O)O)cc1` (stereo unspecified), it took a dose of 50 mg/kg to reach the 50% effect level with Mus musculus (ED50). This molecule registered an ED30 in the data set on Rattus norvegicus [1] below 10 mg/kg.

Molecule `CS(=O)(=O)c1cc2n(c1C(=O)c1ccc(Br)cc1)CCC2C(=O)O` (stereo unspecified) returned an ED30 with Rattus norvegicus [1] below 1 mg/kg.

`CSc1cc(CC(=O)O)n(C)c1C(=O)c1ccc(F)cc1` displayed an ED50 with Mus musculus of 37 mg/kg. This molecule registered an ED30 in the data set with Rattus norvegicus [1] of 0.5 mg/kg.

In the data set on Mus musculus, `CCc1ccc(C(=O)c2c(SC)cc3n2CCC3C(=O)O)cc1` (stereo unspecified) had an ED50 of 70 mg/kg. In the data set with Rattus norvegicus [1], the ED30 was determined as 16 mg/kg.

As for `CSc1cc2n(c1C(=O)c1ccc(C3CC3)cc1)CCC2C(=O)O` (stereo unspecified), in the data set with Mus musculus, the median effective dose (ED50) stood at 25 mg/kg. For the same molecule, in the data set with Rattus norvegicus [1], the ED30 amounted to 13 mg/kg.

For `CSc1ccc(C(=O)c2c(SC)cc3n2CCC3C(=O)O)cc1` (stereo unspecified), the 50% effect level in the data set on Mus musculus (ED50) was put at a dose of 50 mg/kg. Besides, the ED30 in the data set with Rattus norvegicus [1] came out at 10 mg/kg.

For the molecule `CSc1cc(CC(=O)O)n(C)c1C(=O)c1ccc(Cl)cc1`, the ED50 in the data set on Mus musculus was 56 mg/kg. The molecule also showed an ED30 in the data set on Rattus norvegicus [1] of 1.5 mg/kg.

`CSc1cc2n(c1C(=O)c1ccc(C(F)(F)F)cc1)CCC2C(=O)O` (stereo unspecified) yielded an ED50 in the data set with Mus musculus of 50 mg/kg. Besides, in the data set on Rattus norvegicus [1], the ED30 came out at 15 mg/kg.

Molecule `CSc1cc(CC(=O)O)n(C)c1C(=O)c1ccc(C2CC2)cc1` displayed an ED50 in the data set with Mus musculus of 30 mg/kg. The ED30 in the data set with Rattus norvegicus [1] came to 10 mg/kg.

Take `CCCc1ccc(C(=O)c2c(SC)cc3n2CCC3C(=O)O)cc1` (stereo unspecified): the 50% effect level in the data set on Mus musculus (ED50) was put at a dose of 7 mg/kg. Further, in the data set with Rattus norvegicus [1], the ED30 was 2.5 mg/kg.

Molecule `CSc1cc2n(c1C(=O)c1ccc(C3CCCCC3)cc1)CCC2C(=O)O` (stereo unspecified) yielded an ED50 with Mus musculus below 3 mg/kg. This molecule also returned an ED30 in the data set on Rattus norvegicus [1] below 1 mg/kg.

`CCOc1ccc(C(=O)c2c(SC)cc3n2CCC3C(=O)O)cc1` (stereo unspecified): the ED50 in the data set with Mus musculus is below 13 mg/kg. The molecule also had an ED30 in the data set on Rattus norvegicus [1] of 4 mg/kg.

With `CSc1cc2n(c1C(=O)c1ccc(C)cc1)CCC2C(=O)O` (stereo unspecified), the selectivity ratio in data set [2] came out at 4. The minimal effective dose in the data set listed under Rattus norvegicus [3] stood at 19 mg/kg.

In turn, `CCCc1ccc(C(=O)c2c(SC)cc(CC(=O)O)n2C)cc1` came in with an ED50 in the data set with Mus musculus of 5 mg/kg. This molecule also showed an ED30 in the data set with Rattus norvegicus [1] of 0.2 mg/kg.

Take `CSc1cc(CC(=O)O)n(C)c1C(=O)c1ccc(C)cc1`: the selectivity ratio in data set [2] was above 4.5. Further, the minimal effective dose in the data set filed under Rattus norvegicus [3] was above 45 mg/kg.

`C=Cc1ccc(C(=O)c2c(SC)cc3n2CCC3C(=O)O)cc1` (stereo unspecified) gave an ED50 in the data set with Mus musculus of 38 mg/kg. This molecule registered an ED30 in the data set on Rattus norvegicus [1] of 16 mg/kg.

For the molecule `CSc1cc(CC(=O)O)n(C)c1C(=O)c1ccccc1`, the ED50 with Mus musculus was above 11 mg/kg. For the same molecule, the ED30 in the data set with Rattus norvegicus [1] is 1 mg/kg.

Consider `CSc1cc2n(c1C(=O)c1ccc(Cl)cc1)CCC2C(=O)O` (stereo unspecified), for which, in data set [2], the selectivity ratio stood at 3.5. Moreover, in the data set listed under Rattus norvegicus [3], the minimal effective dose came to 1.5 mg/kg.

`CC(=O)Oc1ccccc1C(=O)O` [ASPIRIN] had an ED50 with Mus musculus of 70 mg/kg.

Take `O=C(c1ccccc1)c1ccc2n1CCC2C(=O)O` (stereo unspecified) [KETOROLAC]: in data set [2], the selectivity ratio came to 18. The minimal effective dose in the data set listed under Rattus norvegicus [3] amounted to 5 mg/kg.

As for `COc1ccc2cc([C@H](C)C(=O)O)ccc2c1` [NAPROXEN], the selectivity ratio in data set [2] turned out to be 22. Also, in the data set filed under Rattus norvegicus [3], the minimal effective dose was determined as 30 mg/kg/day.

As for `CCCCC1C(=O)N(c2ccccc2)N(c2ccccc2)C1=O` [PHENYLBUTAZONE], in the data set with Rattus norvegicus [1], the ED30 was 15 mg/kg.

On to `Cc1cc(CC(=O)O)n(C)c1C(=O)c1ccc(Cl)cc1` [ZOMEPIRAC], for which, in data set [2], the selectivity ratio came to 17. Further, in the data set filed under Rattus norvegicus [3], the minimal effective dose was 10 mg/kg.
